This is an account of results in article PMC5614578 (Biochemistry and Biophysics Reports, 2017).

Entries after “also recorded” stand apart in the source; their conditions may differ. Read-outs that look alike come from different tables or passages of the source.

For assay [1], the target named is T1, System xC^- cystine/glutamate antiporter (SXC) (Rattus norvegicus, UniProt A0A8I6AB70). Nature of the assay: LPS-induced glutamate release from primary microglia. The class given is cell-based. The following applies: for Inhibition of LPS-induced glutamate release (result in words): LPS-treated rat primary microglia. The essentials: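 Rat primary microglia were taken from 14–21-day mixed glial cultures of 1–2-day pup brains by shaking at 200 rpm for 2 h at 37 °C. Cells were plated at 50,000/well on poly-D-Lys and switched after 24 h to serum-free, phenol red-free DMEM with 2 mM glutamine and 0.2 mM cystine. Test compound (8 concentrations, 10 pM–100 μM, 0.1% DMSO final, duplicate or triplicate) was added 15 min before 1 μg/ml LPS for 24 h. Extracellular glutamate was read by enzyme-coupled Amplex UltraRed fluorescence against a glutamate standard curve, with cell-free counter-screens.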

Assay [2] addresses T1, System xC^- cystine/glutamate antiporter (SXC). Nature of the assay: [14C]-cystine uptake by LPS-activated primary microglia. Format: cell-based. A digest of the protocol: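 Microglia were exposed for 24 h to HBSS or LPS (in HBSS) in DMEM with 0.2 mM cystine. An aliquot of that medium was checked for glutamate release to confirm activation. Medium was then replaced and uptake was measured over 15 min in EBSS with [¹⁴C]-cystine tracer (45 μCi/μmol, 10 μM), with LPS ± test compound. Specific uptake was obtained by subtracting a background control. Values average at least four determinations.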

For assay [3] the target is unchanged. The following applies: 1 mM; used for background control; stated as known, no reference given; cited from earlier work.
A further assay concerns ferroptosis. The following applies: read-out: EC50 for induction of ferroptosis; cited from earlier work.
The subject of another assay is rat primary microglia. Format: cell-based. Conditions: 24 h treatment; Pam3CSK4 10 µg/ml, poly I:C 50 µg/ml, Tat 1 µM, LPS 1 µg/ml. A digest of the protocol:
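Primary microglia were isolated from neonatal rat mixed glial cultures by shaking and kept in serum-free, phenol red-free DMEM with 2 mM glutamine and 0.2 mM cystine. Cells were stimulated for 24 h with the activator. Extracellular glutamate was quantified by enzyme-coupled Amplex UltraRed fluorescence against a standard curve, linear over 0.5–64 μM glutamate.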

T1 sequence (A0A8I6AB70 1-502): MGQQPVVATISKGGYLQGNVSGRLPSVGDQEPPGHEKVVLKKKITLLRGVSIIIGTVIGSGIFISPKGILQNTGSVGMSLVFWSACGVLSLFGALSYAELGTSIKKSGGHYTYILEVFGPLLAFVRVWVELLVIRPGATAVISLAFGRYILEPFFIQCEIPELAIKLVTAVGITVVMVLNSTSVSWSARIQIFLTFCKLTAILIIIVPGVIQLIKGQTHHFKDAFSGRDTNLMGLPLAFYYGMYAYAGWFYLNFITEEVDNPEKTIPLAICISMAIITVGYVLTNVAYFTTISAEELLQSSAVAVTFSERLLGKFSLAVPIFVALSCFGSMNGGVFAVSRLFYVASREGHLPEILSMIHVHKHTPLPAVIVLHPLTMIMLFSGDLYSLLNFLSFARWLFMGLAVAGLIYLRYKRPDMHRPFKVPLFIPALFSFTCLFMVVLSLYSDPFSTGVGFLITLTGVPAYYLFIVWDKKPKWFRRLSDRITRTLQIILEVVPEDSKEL
T1 sequence (Q794F9 whole entry partner): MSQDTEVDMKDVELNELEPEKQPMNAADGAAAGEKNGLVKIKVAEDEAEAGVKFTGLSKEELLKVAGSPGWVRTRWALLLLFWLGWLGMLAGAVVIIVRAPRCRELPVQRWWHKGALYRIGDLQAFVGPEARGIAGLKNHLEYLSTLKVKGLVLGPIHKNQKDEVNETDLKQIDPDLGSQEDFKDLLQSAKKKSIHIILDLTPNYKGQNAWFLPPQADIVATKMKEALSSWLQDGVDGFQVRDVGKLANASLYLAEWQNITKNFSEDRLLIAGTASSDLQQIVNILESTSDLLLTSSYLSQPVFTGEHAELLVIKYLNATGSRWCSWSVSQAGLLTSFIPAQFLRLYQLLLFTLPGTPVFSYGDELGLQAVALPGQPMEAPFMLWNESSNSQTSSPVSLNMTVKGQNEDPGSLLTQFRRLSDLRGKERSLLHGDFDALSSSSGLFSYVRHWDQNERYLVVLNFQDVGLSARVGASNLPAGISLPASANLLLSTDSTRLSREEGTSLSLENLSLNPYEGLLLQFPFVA

With `O=C(O)c1cc(/N=N/c2ccc(S(=O)(=O)Nc3ccccn3)cc2)ccc1O` [sulfasalazine], in assay [1], the “Inhibition of LPS-induced glutamate release (result in words)” value is recorded as “blocked”. Further, the “Inhibition of cystine uptake (result in words)” value (“Inhibition of cystine uptake” for short) in assay [2] is listed as “blocked”. For the same molecule, the “Inhibition of SXC activity (result in words)” value in assay [3] was “completely inhibit”.
For `CCOc1ccccc1-n1c(C(C)N2CCN(C(=O)COc3ccc(Cl)cc3)CC2)nc2ccccc2c1=O` (stereo not shown) [erastin], in assay [1], the EC50 came to 130 ± 40 nM and the “Inhibition of LPS-induced glutamate release (result in words)” value is on record as “blocked”. The EC50 in the assay on ferroptosis was 1200 nM. Further, the “Inhibition of cystine uptake” value in assay [2] was “blocked”.
In the case of `CC(C)Oc1ccccc1-n1c(CN2CCN(C(=O)COc3ccc(Cl)cc3)CC2)nc2ccccc2c1=O` [13MEW76], the “Inhibition of LPS-induced glutamate release (result in words)” value in assay [1] was “did not affect inhibitory activity”.
As for `N[C@H](C(=O)O)c1ccc(C(=O)O)cc1` [S-4CPG, (S)-4-carboxyphenyl glycine], the “Inhibition of LPS-induced glutamate release (result in words)” value in assay [1] is given as “blocked”. Also, the “Inhibition of cystine uptake” value in assay [2] is “blocked”.
`CCOc1ccccc1-n1c(C(C)N2CCN(C(=O)COc3ccccc3)CC2)nc2ccccc2c1=O` (stereo not shown) [35MEW13]: in assay [1], the “Inhibition of LPS-induced glutamate release (result in words)” value was “abolished inhibitory activity”.
On to `CCOc1ccccc1-n1c(C(C)N2CCN(C(C)=O)CC2)nc2ccccc2c1=O` (stereo not shown) [Erastin A8], for which the “Inhibition of LPS-induced glutamate release (result in words)” value in assay [1] is “abolished inhibitory activity; also recorded: inactive”. Besides, in assay [2], the “Inhibition of cystine uptake” value is “inactive”.
Consider `N[C@@H](C(=O)O)c1ccc(C(=O)O)cc1` [R-4CPG], for which the “Inhibition of LPS-induced glutamate release (result in words)” value in assay [1] is recorded as “failed to inhibit”; in assay [1] (listed as (R)-4-CPG) it was “did not inhibit”. Besides, the “Inhibition of cystine uptake” value is on record as “failed to inhibit” in assay [2] and “did not inhibit” in assay [2] (listed as (R)-4-CPG).
On to “polyinosinic: polycytidylic acid [poly I:C]”, for which the “Induction of glutamate release (result in words)” value in the assay with rat primary microglia was “Significant glutamate release”.

B1: HIV-1 Tat1–86 protein: HIV-1 Tat1–86 protein obtained from Diatheva, microglia activator (protein, UniProt P04608 1-86, looked up)
Protein Tat: MEPVDPRLEPWKHPGSQPKTACTNCYCKKCCFHCQVCFITKALGISYGRKKRRQRRRAHQNSQTHQASLSKQPTSQPRGDPTGPKE
For B1, in the assay on rat primary microglia, the “Induction of glutamate release (result in words)” value was “Significant glutamate release”.

What is called EC50 is the concentration that produces a half-maximal response.
